Results from publication PMC5818879 (International Journal of Nanomedicine, 2018).
Values after ≈ are worked out from the molar mass of the structure shown. Blank lines part the entries; values can stand above or below the compound they belong to.

What was measured:
[1] = system: HepG2 cells; test: Sulforhodamine B; format: cell-based; settings: Homo sapiens, HepG2, 48 h
[2] = In vivo oral pharmacokinetic study, plasma HPLC; parameters: species or system albino Wistar rats
How it was run: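 Albino Wistar rats received free or PLGA-nanoparticle test compound orally at 100 mg/kg. […] was mixed 1:1 with ACN, vortexed, spun, dried at 40°C and reconstituted in ACN. Assay was RP-C18 HPLC (ACN:H2O 9:1, 1 mL/min, 40°C, 230 nm); calibrants 0.01–50.0 µg/mL.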

[3] = system: NDEA-induced HCC; test: NDEA-induced HCC model: body weight, liver weight, tumor incidence; format: in vivo, Wistar albino rats
How it was run: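 NDEA-induced HCC in male Wistar albino rats (six weeks old, 80–120 g, n=8/group): 100 mg/kg i.p. weekly for 6 weeks. Then free or PLGA-nanoparticle test compound was given at 50 or 100 mg/kg orally, or 5-FU 10 mg/kg i.p., for 15 days; controls got 0.25% CMC 2 mL/kg. Body weight was taken on the first and last days as % gain. Livers were weighed; nodule number and % incidence were counted.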

[4] = system: NDEA-induced HCC; test: NDEA-induced HCC model: oxidative stress parameters in liver tissue; format: in vivo, Wistar albino rats
How it was run: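 Rats were male Wistar albino (80–120 g, n=8/group) given NDEA 100 mg/kg i.p. weekly for 6 weeks. They then received free or PLGA-nanoparticle test compound at 50 or 100 mg/kg orally, or 5-FU 10 mg/kg i.p., for 15 days. Livers were excised, rinsed in ice-cold saline and stored at −80°C. CAT, SOD, GSH, protein carbonyl and TBARS were assayed in liver tissue.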

[5] = system: NDEA-induced HCC; test: NDEA-induced HCC model: catabolic by-products; format: in vivo, Wistar albino rats; settings: NDEA rats; 50 and 100 mg/kg orally for 15 days
[6] = system: IL-2, IL-6, IL-10 and IL-1β; format: in vivo, Wistar albino rats; settings: NDEA rats, ELISA; 50 and 100 mg/kg orally for 15 days
How it was run: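 Male Wistar albino rats (six weeks old, 80–120 g, n=8/group) got NDEA 100 mg/kg i.p. weekly for 6 weeks. Free or PLGA-nanoparticle test compound followed at 50 or 100 mg/kg orally for 15 days (5-FU 10 mg/kg i.p.; vehicle 0.25% CMC). Excised livers were rinsed in ice-cold saline and kept at −80°C. Hepatic IL-2, IL-6, IL-10 and IL-1β were measured by kit ELISA; mean ± SD.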

[7] = system: caspase-3 and -8; test: NDEA-induced HCC model: ELISA of caspase-3 and -8 in liver; format: in vivo, Wistar albino rats; settings: NDEA rats; 50 and 100 mg/kg orally for 15 days
[8] = system: caspase-3 and -8 genes; test: NDEA-induced HCC model: qRT-PCR of caspase-3 and -8 mRNA in liver tissue; format: in vivo, Wistar albino rats; settings: NDEA rats, 50 and 100 mg/kg orally for 15 days
[9] = system: NDEA-induced HCC; test: NDEA-induced HCC model: histopathology; format: in vivo, Wistar albino rats; settings: NDEA rats; 50 and 100 mg/kg orally for 15 days
[10] = albino Wistar, rat, po, 100 mg/kg
[11] = oral 100 mg/kg, albino Wistar rats
[12] = NDEA + 50 mg/kg orally for 15 days
[13] = NDEA + 100 mg/kg orally for 15 days
[14] = NDEA + 5-FU 10 mg/kg i.p. for 15 days

GI50 [1]: 10 µg/mL (≈ 21.9 µM)
AUC [2, 10]: 134 µg·h/mL
AUC(0-inf) [2, 10]: 134 ± 35.7 µg·h/mL
Cmax [2, 10]: 10300 ± 450 ng/mL
MRT [2, 10]: 12.9 ± 1.35 h
Tmax [2, 10]: 4 h
half-life [2, 10]: 10.7 h
AUMC [2, 11]: 1,724.12 µg·h^2/mL
CL [2, 11]: 0.007 h
Compound: C=C(C)[C@@H]1CC[C@]2(C(=O)O)CC[C@]3(C)[C@H](CC[C@@H]4[C@@]5(C)CC[C@H](O)C(C)(C)[C@@H]5CC[C@]43C)[C@@H]12 [B, Betulinic acid]
Final day body weight [3, 12]: 132.00 ± 4.25 g
Liver weight [3, 12]: 12.78 ± 0.73 g
Tumor incidence no [3, 12]: 19.00±0.97
Weight variation [3, 12]: 11.00 ± 1.82 g
Final day body weight [3, 13]: 130.00 ± 2.12 g
Liver weight [3, 13]: 12.03 ± 1.25 g
Tumor incidence no [3, 13]: 14.00±1.01
Weight variation [3, 13]: 12.00 ± 2.93 g
CAT [4, 12]: 5.75±0.27 nM of H2O2/min/µg of protein
GSH [4, 12]: 3.25±0.65 mM/mg of protein
ProC [4, 12]: 0.91±0.02 µM/µg of protein
SOD [4, 12]: 0.19±0.07 U/µg of protein
TBARS [4, 12]: 0.13±0.05 nM of MDA/mg of protein
CAT [4, 13]: 6.81±0.73 nM of H2O2/min/µg of protein
GSH [4, 13]: 3.50±0.32 mM/mg of protein
ProC [4, 13]: 0.76±0.02 µM/µg of protein
SOD [4, 13]: 0.21±0.05 U/µg of protein
TBARS [4, 13]: 0.11±0.04 nM of MDA/mg of protein
Catabolic pigments bilirubin and biliverdin in liver tissue (in words) [5]: significant (p<0.001) normalization
Inflammatory cytokines IL-2, IL-6, IL-10, IL-1β (in words) [6]: decreased to a certain extent
Caspase-3 and -8 levels in liver, ELISA (in words) [7]: ability to elevate the reduced levels of caspase-3 and -8
Caspase-3 and -8 gene expression, qRT-PCR (in words) [8]: significantly elevated (p<0.001) the reduced levels of caspase-3 and -8
Histological changes in liver tissue, H&E (in words) [9]: marked improvement in gross microscopic appearance of hepatic tissue

Compound: O=c1[nH]cc(F)c(=O)[nH]1 [Batch 5-FU, 5-fluorouracil, reference compound]
Final day body weight [3, 14]: 125.00 ± 3.15 g
Liver weight [3, 14]: 10.43 ± 1.71 g
Tumor incidence no [3, 14]: 6.00±0.83
Weight variation [3, 14]: 10.00 ± 1.26 g
CAT [4, 14]: 8.41±0.68 nM of H2O2/min/µg of protein
GSH [4, 14]: 5.04±0.61 mM/mg of protein
ProC [4, 14]: 0.69±0.03 µM/µg of protein
SOD [4, 14]: 0.24±0.09 U/µg of protein
TBARS [4, 14]: 0.09±0.01 nM of MDA/mg of protein
